Assay results taken from ChEMBL document CHEMBL1909630, “Azaxanthene based selective glucocorticoid receptor modulators: design, synthesis, and pharmacological evaluation of (S)-4-(5-(1-((1,3,4-thiadiazol-2-yl)amino)-2-methyl-1-oxopropan-2-yl)-5H-chromeno[2,3-b]pyridin-2-yl)-2-fluoro-N,N-dimethylbenzamide (BMS-776532) and its methylene homologue …” (J Med Chem, 2011).

What was measured:
Glucocorticoid receptor [1] = biological target: T1, Glucocorticoid receptor (Homo sapiens, UniProt P04150); assay: Transactivation activity at GR-alpha in human NP1 Hela cells assessed as inhibition of GAL4-DBD after 20 hrs by luciferase reporter gene assay; format: cell-based
T1 sequence (P04150 whole entry): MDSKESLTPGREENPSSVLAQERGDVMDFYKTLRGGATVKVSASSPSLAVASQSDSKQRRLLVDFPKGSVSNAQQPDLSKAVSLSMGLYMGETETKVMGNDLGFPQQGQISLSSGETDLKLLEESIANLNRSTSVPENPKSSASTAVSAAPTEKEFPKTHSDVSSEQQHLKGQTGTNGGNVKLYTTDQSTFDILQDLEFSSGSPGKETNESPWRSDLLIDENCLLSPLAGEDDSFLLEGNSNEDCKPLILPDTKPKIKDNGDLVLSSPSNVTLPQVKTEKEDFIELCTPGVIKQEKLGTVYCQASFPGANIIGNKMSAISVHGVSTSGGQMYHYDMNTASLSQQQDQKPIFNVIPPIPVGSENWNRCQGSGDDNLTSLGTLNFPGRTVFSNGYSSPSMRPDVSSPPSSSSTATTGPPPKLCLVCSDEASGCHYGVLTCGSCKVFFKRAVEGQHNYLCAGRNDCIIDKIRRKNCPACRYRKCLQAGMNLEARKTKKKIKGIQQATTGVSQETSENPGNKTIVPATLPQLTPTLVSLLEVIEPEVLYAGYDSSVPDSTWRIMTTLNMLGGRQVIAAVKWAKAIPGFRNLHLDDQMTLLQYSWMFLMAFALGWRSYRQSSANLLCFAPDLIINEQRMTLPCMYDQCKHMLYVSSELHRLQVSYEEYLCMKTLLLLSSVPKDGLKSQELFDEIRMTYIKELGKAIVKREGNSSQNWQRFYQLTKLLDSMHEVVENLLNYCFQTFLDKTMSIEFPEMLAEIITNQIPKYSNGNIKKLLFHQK

MG-63 [2] = assay: Induction of glutamine synthase expression in human MG63 cells after overnight incubation by spectrophotometry relative to prednisolone; format: cell-based
Blood [3] = assay: Antiinflammatory activity in human whole blood assessed as inhibition of TNF-alpha-induced IL-8 production after overnight incubation by ELISA; format: functional, tissue-based
Progesterone receptor = biological target: T2, Progesterone receptor (Homo sapiens, UniProt P06401); assay: Displacement of fluorescently labeled ligand from progesterone receptor by fluorescence polarization assay
T2 sequence (P06401 whole entry): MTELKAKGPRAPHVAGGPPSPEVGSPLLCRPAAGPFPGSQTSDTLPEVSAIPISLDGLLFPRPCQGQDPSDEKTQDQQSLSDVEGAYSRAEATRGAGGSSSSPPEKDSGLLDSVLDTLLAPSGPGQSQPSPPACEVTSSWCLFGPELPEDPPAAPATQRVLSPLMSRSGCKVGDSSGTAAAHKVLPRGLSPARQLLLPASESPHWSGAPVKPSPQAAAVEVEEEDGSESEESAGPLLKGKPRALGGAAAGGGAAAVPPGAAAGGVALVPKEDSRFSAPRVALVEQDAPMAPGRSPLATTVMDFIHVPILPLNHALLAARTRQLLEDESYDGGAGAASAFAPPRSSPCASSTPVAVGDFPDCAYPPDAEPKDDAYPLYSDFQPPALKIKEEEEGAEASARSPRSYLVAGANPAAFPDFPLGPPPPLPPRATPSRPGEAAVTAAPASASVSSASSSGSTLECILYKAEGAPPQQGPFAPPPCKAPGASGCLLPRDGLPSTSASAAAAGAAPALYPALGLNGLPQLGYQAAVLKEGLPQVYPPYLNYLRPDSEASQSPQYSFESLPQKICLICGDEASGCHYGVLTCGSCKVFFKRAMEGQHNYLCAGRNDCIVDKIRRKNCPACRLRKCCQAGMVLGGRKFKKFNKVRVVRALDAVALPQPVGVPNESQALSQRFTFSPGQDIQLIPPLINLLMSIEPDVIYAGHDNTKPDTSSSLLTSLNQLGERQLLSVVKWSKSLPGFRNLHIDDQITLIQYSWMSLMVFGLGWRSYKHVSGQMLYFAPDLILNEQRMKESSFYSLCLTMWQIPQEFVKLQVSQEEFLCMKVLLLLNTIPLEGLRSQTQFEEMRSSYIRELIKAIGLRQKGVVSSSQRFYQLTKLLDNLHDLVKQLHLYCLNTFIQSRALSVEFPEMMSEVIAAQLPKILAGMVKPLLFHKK

Glucocorticoid receptor [4] = biological target: T1, Glucocorticoid receptor; assay: Transrepression activity at glucocorticoid receptor alpha in IL-1beta-stimulated human A549 cells assessed as inhibition of NFkappaB-dependent E-selectin transcription by luciferase reporter gene assay; format: cell-based
Rattus norvegicus [5] = assay: Antiinflammatory activity in po dosed Freund's complete adjuvant-induced Lewis rat arthritis model assessed as reduction in onset of arthritis; format: functional, organism-based
How it was run: (§1)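 Male Lewis rats were inoculated with Mycobacterium butyricum in incomplete Freund's adjuvant. Oral dosing was daily and preventative, running from day 0 to day 21. Onset and progression of arthritis were followed, and ED50 was estimated from the dose response.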

[6] = Oral bioavailability in Sprague-Dawley rat at 10 mg/kg; format: ADME, organism-based; conditions: in vivo
How it was run: (§2)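 Male Sprague-Dawley rats received a single intravenous (1 mg/kg) or oral (10 or 50 mg/kg) dose. Plasma pharmacokinetic parameters were derived from these profiles.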

[7] = AUC in Sprague-Dawley rat at 1 mg/kg, iv; format: ADME, organism-based; set-up: dose 1 mg/kg, route intravenous; conditions: plasma; how it was run: as §2
[8] = Volume of distribution at steady state in Sprague-Dawley rat at 1 mg/kg, iv; format: ADME, organism-based; set-up: dose 1 mg/kg, route intravenous; conditions: in vivo, read-out: Vdss; how it was run: as §2
Blood [9] = assay: Antiinflammatory activity in human whole blood assessed as inhibition of TNF-alpha-induced IL-8 production after overnight incubation by ELISA relative to dexamethasone; format: functional
Rattus norvegicus [10] = assay: Antiinflammatory activity in po dosed Freund's complete adjuvant-induced Lewis rat arthritis model assessed as reduction in progression of arthritis; format: functional, organism-based; how it was run: as §1
[11] = Clearance in Sprague-Dawley rat at 1 mg/kg, iv; format: ADME, organism-based; set-up: dose 1 mg/kg, route intravenous; conditions: in vivo; how it was run: as §2
Blood [12] = assay: Antiinflammatory activity in human whole blood assessed as inhibition of LPS-induced TNFalpha production after overnight incubation by ELISA; format: functional, tissue-based
How it was run: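 Whole blood from two donors per experiment was collected into ACD-A. Compounds were added and the blood was incubated about 20 h at 37 °C under 5% CO2. Blood was then stimulated for 5 h with LPS (final 100 ng/mL, for TNFα) or IL-1β (final 10 ng/mL, for IL-8). Plasma TNFα or IL-8 was measured by ELISA. Efficacy was expressed as % of dexamethasone, and values are means of at least two experiments.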

Glucocorticoid receptor [13] = biological target: T1, Glucocorticoid receptor; assay: Displacement of GS-red from glucocorticoid receptor by fluorescence polarization assay
MG-63 [14] = assay: Induction of glutamine synthase expression in human MG63 cells after overnight incubation by spectrophotometry; format: cell-based
[15] = AUC in Sprague-Dawley rat at 50 mg/kg, po; format: ADME, organism-based; set-up: dose 50 mg/kg, route oral; conditions: plasma; how it was run: as §2
Glucocorticoid receptor [16] = biological target: T1, Glucocorticoid receptor; assay: Transactivation activity at glucocorticoid receptor alpha human 13D3/Huh7 cells assessed as induction of TAT activity after 4 hrs by spectrophotometry; format: cell-based, Huh-7
Rattus norvegicus [17] = assay: Antiinflammatory activity in po dosed Freund's complete adjuvant-induced Lewis rat arthritis model assessed as reduction in paw swelling administered once daily for 21 days; format: functional; conditions: 504 h; how it was run: as §1

SMILES	EC50 (Glucocorticoid receptor [1]) [nM]	Emax (MG-63 [2]) [%]	EC50 (Blood [3]) [nM]	Ki (Progesterone receptor) [nM]	EC50 (Glucocorticoid receptor [4]) [nM]	Activity (Rattus norvegicus [5])	bioavailability [6] [%]	AUC [7] [ng·h/mL]	Vd [8] [L/kg]	Imax (Blood [9]) [%]	Activity (Rattus norvegicus [10])	clearance [11] [mL/min/kg]	EC50 (Blood [12]) [nM]	Ki (Glucocorticoid receptor [13]) [nM]	EC50 (MG-63 [14]) [nM]	AUC [15] [ng·h/mL]	EC50 (Glucocorticoid receptor [16]) [nM]	ED50 (Rattus norvegicus [17]) [mg/kg]
CCN(C)C(=O)c1ccc(-c2ccc3c(n2)Oc2ccccc2[C@@H]3C(C)(C)C(=O)Nc2nncs2)cc1F	113	53	532	1830	6.89	Dose-dependent effect	17	526	0.5	76	Dose-dependent effect	34	379	1.64	207	28100	88	8
CN(C)C(=O)c1ccc(-c2ccc3c(n2)Oc2ccccc2[C@H]3C(C)(C)C(=O)Nc2nncs2)cc1F	143	33	1470	1530	33.8	Dose-dependent effect	20	342	1	55	Dose-dependent effect	49.5	830	1.94	44	20200	150	17
